According to ChEMBL document CHEMBL1140779, “Trisubstituted 1,2,4-triazoles as ligands for the ghrelin receptor: on the significance of the orientation and substitution at position 3” (Bioorg Med Chem Lett, 2008):

These molecules were tested against T1, Growth hormone secretagogue receptor type 1 (Homo sapiens, UniProt Q92847) (assay: Antagonist activity at human GHSR1a receptor expressed in CHO cells assessed as reduction of ghrelin-induced intracellular calcium mobilization).
Assay type: functional, cell-based

T1 sequence (Q92847 whole entry): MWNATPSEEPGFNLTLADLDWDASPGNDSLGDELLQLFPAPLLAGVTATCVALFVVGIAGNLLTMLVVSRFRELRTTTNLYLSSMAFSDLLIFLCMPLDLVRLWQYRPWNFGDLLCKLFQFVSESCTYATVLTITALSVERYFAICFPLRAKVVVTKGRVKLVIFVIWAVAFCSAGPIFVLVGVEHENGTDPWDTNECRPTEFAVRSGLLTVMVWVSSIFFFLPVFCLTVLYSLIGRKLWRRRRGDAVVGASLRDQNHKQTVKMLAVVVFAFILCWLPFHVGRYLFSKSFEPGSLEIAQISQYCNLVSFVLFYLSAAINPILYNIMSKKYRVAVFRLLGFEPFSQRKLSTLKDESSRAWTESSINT

Row | SMILES | IC50 | Kb
1 | COc1ccc(Cn2c(Cc3ccccc3)nnc2[C@@H](Cc2c[nH]c3ccccc23)NC(=O)C(C)(C)N)cc1 | 0.87 µM | 0.019 µM
2 | COc1ccc(Cn2c(CCc3c[nH]c4ccccc34)nnc2[C@H](Cc2c[nH]c3ccccc23)NC(=O)C(C)(C)N)c(OC)c1 | 3.2 µM | 0.069 µM
3 | COc1ccc(Cn2c(CCc3c[nH]c4ccccc34)nnc2[C@@H](Cc2c[nH]c3ccccc23)NC(=O)C(C)(C)N)cc1 | 0.19 µM | –
4 | COc1ccc(Cn2c(CCc3ccccc3)nnc2[C@@H](Cc2c[nH]c3ccccc23)NC(=O)C(C)(C)N)c(OC)c1 | 0.8 µM | –
5 | COc1ccc(Cn2c(CCc3ccccc3)nnc2[C@@H](Cc2c[nH]c3ccccc23)NC(=O)C(C)(C)N)cc1 | 0.275 µM | –
6 | COc1ccc(Cn2c(CCc3c[nH]c4ccccc34)nnc2[C@@H](Cc2c[nH]c3ccccc23)NC(=O)C(C)(C)N)c(OC)c1 | 0.62 µM | –
7 | COc1ccc(Cn2c(CCCc3ccccc3)nnc2[C@@H](Cc2c[nH]c3ccccc23)NC(=O)C(C)(C)N)cc1 | 0.6 µM | –

What follows are molecules tested against T1, Growth hormone secretagogue receptor type 1 (assay: Antagonist activity at human GHSR1a receptor expressed in CHO cells assessed as intracellular calcium mobilization).

Row | SMILES | Kb
8 | COc1ccc(Cn2c(CCc3c[nH]c4ccccc34)nnc2[C@@H](Cc2c[nH]c3ccccc23)NC(=O)[C@@H]2CCCN2)cc1 | 0.006 µM
9 | COc1ccc(Cn2c(CCc3c[nH]c4ccccc34)nnc2[C@H](Cc2c[nH]c3ccccc23)NC(=O)[C@@H]2CCCN2)cc1 | 0.44 µM

These molecules were tested against T1, Growth hormone secretagogue receptor type 1 (assay: Agonist activity at human GHSR1a receptor expressed in CHO cells assessed as intracellular calcium mobilization).
Assay type: functional, cell-based

Row | SMILES | EC50
10 | COc1ccc(Cn2c(CCc3c[nH]c4ccccc34)nnc2[C@H](Cc2c[nH]c3ccccc23)NC(=O)C2CCNCC2)cc1 | 0.032 µM
11 | COc1ccc(Cn2c(CCc3c[nH]c4ccccc34)nnc2[C@H](Cc2c[nH]c3ccccc23)NC(=O)C2CCOCC2)cc1 | 0.024 µM
12 | COc1ccc(Cn2c(CCc3c[nH]c4ccccc34)nnc2[C@@H](Cc2c[nH]c3ccccc23)NC(=O)C2CCOCC2)cc1 | 0.024 µM

These molecules were tested against T1, Growth hormone secretagogue receptor type 1 (assay: Agonist activity at human GHSR1a receptor expressed in CHO cells assessed as intracellular calcium mobilization at 10 uM relative to ghrelin).
Assay type: functional, cell-based
Outline: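 Transiently electroporated hGHS-R1a CHO cells loaded with Fluo-4AM; compound at 10 µM, triplicate, at least 2 independent experiments; fluorescence rise (485/525 nm, 60 s read) compared with buffer-only basal; maximal output taken as that of 0.1 µM ghrelin.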

Row | SMILES | Activity
13 | COc1ccc(Cn2c(Cc3ccccc3)nnc2[C@@H](Cc2c[nH]c3ccccc23)NC(=O)C(C)(C)N)cc1 | 9%
14 | COc1ccc(Cn2c(CCc3c[nH]c4ccccc34)nnc2[C@H](Cc2c[nH]c3ccccc23)NC(=O)C(C)(C)N)c(OC)c1 | 4%
15 | COc1ccc(Cn2c(CCc3c[nH]c4ccccc34)nnc2[C@H](Cc2c[nH]c3ccccc23)NC(=O)C2CCNCC2)cc1 | 100%
16 | COc1ccc(Cn2c(CCc3c[nH]c4ccccc34)nnc2[C@H](Cc2c[nH]c3ccccc23)NC(=O)C2CCOCC2)cc1 | 0%
17 | COc1ccc(Cn2c(CCc3c[nH]c4ccccc34)nnc2[C@@H](Cc2c[nH]c3ccccc23)NC(=O)C2CCOCC2)cc1 | 2%
18 | COc1ccc(Cn2c(CCc3ccccc3)nnc2[C@@H](Cc2c[nH]c3ccccc23)NC(=O)C(C)(C)N)c(OC)c1 | 0%
19 | COc1ccc(Cn2c(CCc3c[nH]c4ccccc34)nnc2[C@@H](CC(=O)OCc2ccccc2)NC(=O)C(C)(C)N)cc1 | 5%
20 | COc1ccc(Cn2c(CCCc3ccccc3)nnc2[C@H](Cc2c[nH]c3ccccc23)NC(=O)C(C)(C)N)cc1 | 17%
21 | COc1ccc(Cn2c(Cc3ccccc3)nnc2[C@H](Cc2c[nH]c3ccccc23)NC(=O)C(C)(C)N)cc1 | 5%
22 | COc1ccc(Cn2c(Cc3ccccc3)nnc2[C@@H](Cc2ccccc2)NC(=O)C(C)(C)N)cc1 | 6%
23 | COc1ccc(Cn2c(CCc3ccccc3)nnc2[C@H](Cc2c[nH]c3ccccc23)NC(=O)C(C)(C)N)c(OC)c1 | 4%
24 | COc1ccc(Cn2c(CCc3ccccc3)nnc2[C@H](Cc2c[nH]c3ccccc23)NC(=O)C(C)(C)N)cc1 | 0%
25 | COc1ccc(Cn2c(CCc3ccccc3)nnc2[C@@H](Cc2c[nH]c3ccccc23)NC(=O)C(C)(C)N)cc1 | 2%
26 | COc1ccc(Cn2c(Cc3ccccc3)nnc2[C@@H](Cc2c[nH]c3ccccc23)NC(=O)C(C)(C)N)c(OC)c1 | 0%
27 | COc1ccc(Cn2c(CCc3c[nH]c4ccccc34)nnc2[C@@H](Cc2c[nH]c3ccccc23)NC(=O)C(C)(C)N)c(OC)c1 | 0%
28 | COc1ccc(Cn2c(CCc3c[nH]c4ccccc34)nnc2[C@@H](Cc2c[nH]c3ccccc23)NC(=O)c2ccccn2)cc1 | 0%
29 | COc1ccc(Cn2c(CCc3c[nH]c4ccccc34)nnc2[C@H](Cc2c[nH]c3ccccc23)NC(=O)C(C)(C)N)cc1 | 31%
30 | COc1ccc(Cn2c(CCCc3ccccc3)nnc2[C@@H](Cc2c[nH]c3ccccc23)NC(=O)C(C)(C)N)cc1 | 0%
31 | COc1ccc(Cn2c(CCc3c[nH]c4ccccc34)nnc2[C@@H](Cc2ccccc2)NC(=O)C(C)(C)N)cc1 | 6%
32 | COc1ccc(Cn2c(Cc3ccccc3)nnc2[C@H](Cc2c[nH]c3ccccc23)NC(=O)C(C)(C)N)c(OC)c1 | 11%
33 | COc1ccc(Cn2c(CCc3c[nH]c4ccccc34)nnc2[C@@H](COCc2ccccc2)NC(=O)C(C)(C)N)cc1 | 0%
34 | COc1ccc(Cn2c(CCc3c[nH]c4ccccc34)nnc2[C@H](Cc2c[nH]c3ccccc23)NC(=O)[C@@H]2CCCN2)cc1 | 0%

Each molecule was assayed against T1, Growth hormone secretagogue receptor type 1 (assay: Displacement of [125I]His9-ghrelin from human GHSR1a receptor expressed in LLC PK1 cells).
Assay type: cell-based

Row | SMILES | IC50
35 | COc1ccc(Cn2c(CCc3c[nH]c4ccccc34)nnc2[C@H](Cc2c[nH]c3ccccc23)NC(=O)C2CCNCC2)cc1 | 0.007 µM
36 | COc1ccc(Cn2c(CCc3c[nH]c4ccccc34)nnc2[C@H](Cc2c[nH]c3ccccc23)NC(=O)C2CCOCC2)cc1 | 1.3 µM
37 | COc1ccc(Cn2c(CCc3c[nH]c4ccccc34)nnc2[C@@H](Cc2c[nH]c3ccccc23)NC(=O)C2CCOCC2)cc1 | 0.045 µM
38 | COc1ccc(Cn2c(CCc3c[nH]c4ccccc34)nnc2[C@@H](CC(=O)OCc2ccccc2)NC(=O)C(C)(C)N)cc1 | 0.45 µM
39 | COc1ccc(Cn2c(CCCc3ccccc3)nnc2[C@H](Cc2c[nH]c3ccccc23)NC(=O)C(C)(C)N)cc1 | > 1 µM
40 | COc1ccc(Cn2c(Cc3ccccc3)nnc2[C@H](Cc2c[nH]c3ccccc23)NC(=O)C(C)(C)N)cc1 | > 1 µM
41 | COc1ccc(Cn2c(Cc3ccccc3)nnc2[C@@H](Cc2ccccc2)NC(=O)C(C)(C)N)cc1 | > 1 µM
42 | COc1ccc(Cn2c(CCc3ccccc3)nnc2[C@H](Cc2c[nH]c3ccccc23)NC(=O)C(C)(C)N)c(OC)c1 | 0.45 µM
43 | COc1ccc(Cn2c(CCc3ccccc3)nnc2[C@H](Cc2c[nH]c3ccccc23)NC(=O)C(C)(C)N)cc1 | > 1 µM
44 | COc1ccc(Cn2c(CCc3c[nH]c4ccccc34)nnc2[C@@H](Cc2c[nH]c3ccccc23)NC(=O)c2ccccn2)cc1 | 0.008 µM
45 | COc1ccc(Cn2c(CCc3c[nH]c4ccccc34)nnc2[C@H](Cc2c[nH]c3ccccc23)NC(=O)C(C)(C)N)cc1 | 0.14 µM
46 | COc1ccc(Cn2c(CCc3c[nH]c4ccccc34)nnc2[C@@H](Cc2ccccc2)NC(=O)C(C)(C)N)cc1 | 0.2 µM
47 | COc1ccc(Cn2c(Cc3ccccc3)nnc2[C@H](Cc2c[nH]c3ccccc23)NC(=O)C(C)(C)N)c(OC)c1 | > 1 µM
48 | COc1ccc(Cn2c(CCc3c[nH]c4ccccc34)nnc2[C@@H](COCc2ccccc2)NC(=O)C(C)(C)N)cc1 | 0.8 µM
49 | COc1ccc(Cn2c(CCc3c[nH]c4ccccc34)nnc2[C@H](Cc2c[nH]c3ccccc23)NC(=O)[C@@H]2CCCN2)cc1 | 0.65 µM
